An excerpt weighted towards active compounds, which were near 2% of everything screened.
Scp1 inh: inhibitors of human Scp-1 phosphatase | Recombinant Scp1, phosphopeptide, malachite green phosphate absorbance | inhibition, % at 20 µM | 340,000 tested, 0.88% active | AID 493091;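 active = inhibition above about 50% at 20 µM, limit read from the data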;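 note: plate controls were DMSO wells with enzyme for no effect and wells lacking enzyme for full effect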
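Assay system: SCP-1 catalytic fragment, aa 76-261 | Buffer or medium: Tris acetate buffer pH 5.5 with MgCl2 and Tween-20 | Compound: One concentration, 20 µM, with 1.0% DMSO | Also added: Phospho 17-mer peptide substrate | Signal: Absorbance at 630 nm | Incubation: 45 min enzyme reaction at room temperature | Measure: % inhibition of SCP-1 phosphate liberation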
STEP block: inhibitors of human striatal-enriched phosphatase STEP; P54829; recombinant STEP, OMFP fluorogenic substrate, fluorescence; inhibition, % at 20 µM; 360,000 tested, 0.25% active; AID 588621;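 active = inhibition at 20 µM, scaled per plate between control wells, above about 37%, limit read from the data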;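 note: 0% = DMSO with enzyme and substrate and 100% = substrate only without enzyme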
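System: STEP phosphatase, cell-free reaction; Buffer or medium: Bis-Tris pH 6.0 buffer with DTT, detergent; Incubation: 20 min at room temperature, dark; Measured by: fluorescence, 480/540 nm.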
LMPTP inh: LMPTP (human) inhibition; recombinant LMPTP-A, OMFP fluorogenic substrate, fluorescence intensity; inhibition, % at 20 µM; P24666; 360,000 tested, 0.22% active;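 active = compounds that cut the enzyme signal by at least half of the control window in the single-dose screen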;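 note: plate controls were DMSO wells with enzyme plus substrate for no effect and substrate without enzyme for full effect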
Target sequence (P24666 whole entry, looked up): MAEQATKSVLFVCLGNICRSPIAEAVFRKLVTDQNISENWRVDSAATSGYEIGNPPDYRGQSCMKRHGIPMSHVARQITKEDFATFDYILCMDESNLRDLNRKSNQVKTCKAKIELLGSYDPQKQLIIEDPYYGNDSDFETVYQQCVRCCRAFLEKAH
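material = LMPTP-A | quantity = 0.625 nM enzyme | reagent = OMFP substrate, 400 µM final | buffer or medium = Bis-Tris pH 6.0, DTT, detergent | detection = endpoint fluorescence intensity from OMFP dephosphorylation | dosing = single 20 µM dose | read-out basis = % inhibition relative to no-enzyme and uninhibited control wells | control set = no-enzyme and uninhibited controls | timing = 50 min at room temperature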
DNMT1 block: DNMT1 (human) enzyme inhibition. 360,000 tested, 0.83% active. P26358. inhibition (reported as % activation of signal), % at 10 µM. DNMT1 molecular beacon, Hinp1I cleavage, fluorescence; in the data active = inhibition above about 50%
Rpn11 inh: inhibitors of human proteasome Rpn11. O00487. inhibition, % at 20 µM. AID 588493. human 26S proteasome, Ub4-pepOG fluorescence polarization; 20S core pre-blocked with epoxomicin. 360,000 tested, 0.59% active;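 active = inhibition at 20 µM, scaled to each plate's controls, above about 33%, limit read from the data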
Target sequence (O00487 whole entry, looked up): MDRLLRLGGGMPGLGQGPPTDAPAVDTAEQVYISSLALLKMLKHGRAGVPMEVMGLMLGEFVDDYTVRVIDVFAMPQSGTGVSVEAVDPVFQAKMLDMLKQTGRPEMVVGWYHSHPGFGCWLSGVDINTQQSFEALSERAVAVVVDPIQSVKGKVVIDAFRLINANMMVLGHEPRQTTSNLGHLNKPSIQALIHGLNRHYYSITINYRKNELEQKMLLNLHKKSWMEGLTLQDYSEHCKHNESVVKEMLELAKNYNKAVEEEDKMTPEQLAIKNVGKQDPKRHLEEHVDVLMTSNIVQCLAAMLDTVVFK
Rpn11 inh conf: Rpn11 inhibition confirmation, single concentration; inhibition, % at 20 µM; 1,900 tested, 29% active; shares compounds with Rpn11 inh; purified human 26S proteasome, Ub4-pepOG fluorescence polarization; proteasome pretreated with epoxomicin
MMP-2 inh: blocks human MMP-2, flagging nonselective RPN11 hits; shares compounds with Rpn11 inh; recombinant MMP-2, FRET peptide cleavage fluorescence; inhibition, % at 20 µM; 1,900 tested, 4% active; AID 602330;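 note: human MMP-2 activated beforehand with APMA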
Thrombin inh: blocks bovine thrombin, flagging nonselective RPN11 hits. shares compounds with Rpn11 inh. bovine thrombin cleavage of Ub4-pepOG, fluorescence polarization. inhibition, % at 20 µM. 1,900 tested, 13% active. AID 602333;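 active = mean inhibition at least 40% at 20 µM, or signal 3 deviations below plate average, so some actives read negative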;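 note: plate controls were thrombin with DMSO for no effect and buffer wells lacking thrombin for full effect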
Starred values were filed as active, the others as inactive. Cut-off read from the data, not from the text of the source, unless noted: active = inhibition above about 40%; inactive = the rest.

For Nc1ccc(-c2ccc(N)cc2)cc1 the results were Scp1 inh -4.7, STEP block 0.0, LMPTP inh -2.9, DNMT1 block 0.8 and Rpn11 inh -3.9.
For CC(C)CCNC(=O)c1cc(C(=O)c2cc(Br)ccc2O)cn(CCC(C)C)c1=O the results were Scp1 inh -4.5, STEP block 0.7, LMPTP inh 0.1, DNMT1 block 0.4, Rpn11 inh 45.4*, Rpn11 inh conf -10.0, MMP-2 inh -17.3 and Thrombin inh -9.2.
O=c1c2ccccc2nc(/C=C/c2ccc(O)cc2)n1-c1ccccc1O was read as Scp1 inh -4.1, STEP block -3.8, LMPTP inh 0.1, DNMT1 block -8.0, Rpn11 inh 38.7*, Rpn11 inh conf 12.7, MMP-2 inh -16.8 and Thrombin inh 7.4.
O=c1[nH]c(=O)n(-c2ccc(F)cc2)c(O)c1C=Nc1ccccc1N1CCCC1 was read as Scp1 inh -7.5, STEP block -0.3, LMPTP inh 1.6, DNMT1 block 20.4, Rpn11 inh 61.1*, Rpn11 inh conf 15.5, MMP-2 inh 28.9 and Thrombin inh -51.6.
`COc1cc(/C=C/c2nc3ccccc3c(=O)n2-c2cccc(O)c2)ccc1O` gave Scp1 inh -2.0, STEP block 0.7, LMPTP inh 1.7, DNMT1 block -9.3, Rpn11 inh 92.9*, Rpn11 inh conf 18.7, MMP-2 inh 26.3 and Thrombin inh 18.9.
For COc1ccc2nc(/N=C/c3c(O)n(-c4cccc(Cl)c4)c(=O)[nH]c3=O)sc2c1 the results were Scp1 inh 18.1, STEP block -1.5, LMPTP inh 1.1, DNMT1 block 0.2, Rpn11 inh 47.5*, Rpn11 inh conf 1.7, MMP-2 inh -22.2 and Thrombin inh -13.3.
For CC(C)(C)C1(CCO)C(=O)NC(=S)NC1=O the results were Scp1 inh -4.7, STEP block -4.2, LMPTP inh -0.9, DNMT1 block -0.8 and Rpn11 inh -5.2.
Screening CC1=NCCc2c1[nH]c1ccccc21 returned Scp1 inh 4.1, STEP block -8.2, LMPTP inh 0.7, DNMT1 block -20.0, Rpn11 inh 61.6*, Rpn11 inh conf -4.5, MMP-2 inh -29.1 and Thrombin inh -6.1.
For COc1ccc(/C=C/C(=O)c2c(O)n(CCC3=CCCCC3)c(=O)[nH]c2=O)cc1OC the results were Scp1 inh 1.3, STEP block -5.2, LMPTP inh -1.0, DNMT1 block -2.5, Rpn11 inh 44.4*, Rpn11 inh conf active, MMP-2 inh -61.8 and Thrombin inh active.
C=CCn1c(O)c(C(C)=NCCC2=CCCCC2)c(=O)[nH]c1=O was read as Scp1 inh -3.7, STEP block -2.6, LMPTP inh -0.4, DNMT1 block 0.6 and Rpn11 inh 2.4.
`Cc1ccc(C(=O)Nc2ccc(-n3ccnc3P(=O)(O)c3ccccc3)cc2)cc1` gave Scp1 inh -0.5, STEP block 2.4, LMPTP inh -1.8, DNMT1 block -0.8 and Rpn11 inh -5.9.
Screening CN1CCc2c([nH]c3ccccc23)C1 returned Scp1 inh 1.4, STEP block -3.7, LMPTP inh 1.6, DNMT1 block -10.4 and Rpn11 inh 3.9.
Cc1ccc(-n2c(O)c(C=Nc3ccccc3N)c(=O)[nH]c2=O)cc1C was read as Scp1 inh -5.6, STEP block 1.9, LMPTP inh 0.7, DNMT1 block -1.4 and Rpn11 inh 6.1.
`O=c1c2ccccc2nc(-c2ccco2)n1-c1nccs1` gave Scp1 inh -2.2, STEP block 0.2, LMPTP inh 0.3, DNMT1 block 10.4, Rpn11 inh 49.9*, Rpn11 inh conf -11.7, MMP-2 inh -27.9 and Thrombin inh -6.2.
